Laboratory results as given in ChEMBL document CHEMBL4346734, “Modification of the 4-phenylbutyl side chain of potent 3-benzazepine-based GluN2B receptor antagonists” (Bioorg Med Chem, 2019).

Experiments:
[1] = target: Glutamate receptor ionotropic, NMDA 2B (Homo sapiens) (UniProt Q13224); experiment: Displacement of [3H]ifenprodil from human GluN2B expressed in mouse L(tk-) cell membranes at 1 uM incubated for 120 mins by scintillation counting method relative to control
Method in brief: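 Competition binding with [³H]ifenprodil on membranes of mouse fibroblast L(tk-) cells stably transfected with dexamethasone-inducible vectors for human GluN1a and human GluN2B; inhibition (%) of radioligand binding recorded at 1 μM test compound.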

[2] = Displacement of [3H]-(+)-MK-801 from NMDA PCP binding site in pig brain cortex membrane at 1 uM incubated for 120 mins by scintillation counting method relative to control; format: cell membranes
[3] = target: Sigma non-opioid intracellular receptor 1 (Cavia porcellus) (UniProt Q60492); experiment: Displacement of [3H]-(+)pentazocine from sigma-1 receptor in guinea pig brain membranes after 120 mins by scintillation counting method relative to control; format: cell membranes; parameters: concentration or dose not given beside the values
Sequence of Sigma non-opioid intracellular receptor 1 (Cavia porcellus) (Q60492 whole entry): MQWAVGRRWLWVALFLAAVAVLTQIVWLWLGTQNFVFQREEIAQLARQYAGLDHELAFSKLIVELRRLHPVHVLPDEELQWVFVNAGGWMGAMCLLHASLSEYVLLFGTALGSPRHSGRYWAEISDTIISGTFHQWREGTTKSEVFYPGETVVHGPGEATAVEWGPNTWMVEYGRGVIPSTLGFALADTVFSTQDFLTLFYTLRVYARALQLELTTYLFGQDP

[4] = target: T1, Sigma intracellular receptor 2 (Rattus norvegicus) (UniProt Q5U3Y7); experiment: Displacement of [3H]-Di-o-tolylguanidine from sigma-2 receptor in rat liver membranes after 120 mins by scintillation counting method relative to control; format: cell membranes; parameters: concentration or dose not given beside the values
T1 sequence (whole entry): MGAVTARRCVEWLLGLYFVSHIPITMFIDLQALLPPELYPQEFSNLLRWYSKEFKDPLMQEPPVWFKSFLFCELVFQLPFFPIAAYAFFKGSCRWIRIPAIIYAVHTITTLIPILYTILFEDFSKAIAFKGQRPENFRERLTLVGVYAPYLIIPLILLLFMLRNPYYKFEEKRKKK

[5] = target: Glutamate receptor ionotropic, NMDA 2B (Homo sapiens, UniProt Q05586+Q13224); experiment: Displacement of [3H]ifenprodil from human GluN2B expressed in mouse L(tk-) cell membranes co-expressing GluN1a incubated for 120 mins by scintillation counting method
Sequence of Glutamate receptor ionotropic, NMDA 2B (Q13224 whole entry, one chain of several): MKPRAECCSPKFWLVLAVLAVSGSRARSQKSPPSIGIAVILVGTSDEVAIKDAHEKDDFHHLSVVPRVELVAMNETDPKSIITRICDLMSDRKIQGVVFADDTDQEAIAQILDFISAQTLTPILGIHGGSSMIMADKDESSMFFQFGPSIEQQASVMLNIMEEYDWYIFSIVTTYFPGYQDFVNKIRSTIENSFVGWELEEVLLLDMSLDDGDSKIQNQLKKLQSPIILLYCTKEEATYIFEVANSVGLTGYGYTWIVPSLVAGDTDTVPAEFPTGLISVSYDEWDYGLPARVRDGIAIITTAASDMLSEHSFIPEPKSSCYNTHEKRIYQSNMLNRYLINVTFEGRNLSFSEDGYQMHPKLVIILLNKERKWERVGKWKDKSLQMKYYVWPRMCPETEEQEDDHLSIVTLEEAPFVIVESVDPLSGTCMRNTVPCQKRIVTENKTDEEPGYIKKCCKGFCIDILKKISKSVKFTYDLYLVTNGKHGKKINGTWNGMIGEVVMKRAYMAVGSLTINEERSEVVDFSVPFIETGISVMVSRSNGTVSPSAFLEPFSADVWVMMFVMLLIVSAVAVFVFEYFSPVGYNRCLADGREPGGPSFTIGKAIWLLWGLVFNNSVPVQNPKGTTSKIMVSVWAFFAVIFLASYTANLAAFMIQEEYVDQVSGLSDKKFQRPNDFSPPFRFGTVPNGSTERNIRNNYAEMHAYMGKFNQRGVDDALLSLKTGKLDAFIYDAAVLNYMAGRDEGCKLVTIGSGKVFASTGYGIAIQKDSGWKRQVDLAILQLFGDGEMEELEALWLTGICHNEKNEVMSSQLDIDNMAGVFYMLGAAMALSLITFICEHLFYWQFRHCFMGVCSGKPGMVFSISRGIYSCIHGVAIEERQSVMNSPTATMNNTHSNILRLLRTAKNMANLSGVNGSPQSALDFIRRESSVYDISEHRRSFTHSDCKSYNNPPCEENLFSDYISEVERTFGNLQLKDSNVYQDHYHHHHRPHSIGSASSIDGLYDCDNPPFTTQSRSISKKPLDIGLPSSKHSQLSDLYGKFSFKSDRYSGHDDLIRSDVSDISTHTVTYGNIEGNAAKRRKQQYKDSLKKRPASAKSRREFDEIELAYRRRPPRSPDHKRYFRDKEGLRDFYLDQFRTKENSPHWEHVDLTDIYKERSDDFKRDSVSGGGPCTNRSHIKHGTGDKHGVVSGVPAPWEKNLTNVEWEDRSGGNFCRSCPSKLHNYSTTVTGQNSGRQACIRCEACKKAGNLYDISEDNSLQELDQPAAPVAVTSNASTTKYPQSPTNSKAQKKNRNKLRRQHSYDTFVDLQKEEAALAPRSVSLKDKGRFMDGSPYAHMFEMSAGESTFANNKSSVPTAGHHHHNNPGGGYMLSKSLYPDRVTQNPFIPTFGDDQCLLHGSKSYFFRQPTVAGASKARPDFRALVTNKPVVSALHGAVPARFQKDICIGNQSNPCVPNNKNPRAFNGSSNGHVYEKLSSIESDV

[6] = target: T2, Sigma non-opioid intracellular receptor 1 (Cavia porcellus, UniProt Q60492); experiment: Displacement of [3H]-(+)pentazocine from sigma-1 receptor in guinea pig brain membranes after 120 mins by scintillation counting method; format: cell membranes
T2 sequence (Q60492 whole entry): as the sequence (Q60492 whole entry) above

[7] = target: T3, Sigma intracellular receptor 2 (Rattus norvegicus, UniProt Q5U3Y7); experiment: Displacement of [3H]-Di-o-tolylguanidine from sigma-2 receptor in rat liver membranes after 120 mins by scintillation counting method; format: cell membranes
T3 sequence (Q5U3Y7 whole entry): T1 sequence (whole entry)

Cavia porcellus = species: Cavia porcellus; experiment: Displacement of [3H]-(+)-MK-801 from NMDA PCP binding site in pig brain cortex membrane at 1 uM incubated for 150 mins by scintillation counting method relative to control; format: cell membranes
[8] = target: T2, Sigma non-opioid intracellular receptor 1; experiment: Displacement of [3H]-(+)pentazocine from sigma-1 receptor in guinea pig brain membranes after 180 mins by scintillation counting method; format: cell membranes
[9] = target: T3, Sigma intracellular receptor 2; experiment: Displacement of [3H]-Di-o-tolylguanidine from sigma-2 receptor in rat liver membranes after 180 mins by scintillation counting method; format: cell membranes

Sequence of Glutamate receptor ionotropic, NMDA 2B (Homo sapiens) (Q13224 27-1484 limits assumed): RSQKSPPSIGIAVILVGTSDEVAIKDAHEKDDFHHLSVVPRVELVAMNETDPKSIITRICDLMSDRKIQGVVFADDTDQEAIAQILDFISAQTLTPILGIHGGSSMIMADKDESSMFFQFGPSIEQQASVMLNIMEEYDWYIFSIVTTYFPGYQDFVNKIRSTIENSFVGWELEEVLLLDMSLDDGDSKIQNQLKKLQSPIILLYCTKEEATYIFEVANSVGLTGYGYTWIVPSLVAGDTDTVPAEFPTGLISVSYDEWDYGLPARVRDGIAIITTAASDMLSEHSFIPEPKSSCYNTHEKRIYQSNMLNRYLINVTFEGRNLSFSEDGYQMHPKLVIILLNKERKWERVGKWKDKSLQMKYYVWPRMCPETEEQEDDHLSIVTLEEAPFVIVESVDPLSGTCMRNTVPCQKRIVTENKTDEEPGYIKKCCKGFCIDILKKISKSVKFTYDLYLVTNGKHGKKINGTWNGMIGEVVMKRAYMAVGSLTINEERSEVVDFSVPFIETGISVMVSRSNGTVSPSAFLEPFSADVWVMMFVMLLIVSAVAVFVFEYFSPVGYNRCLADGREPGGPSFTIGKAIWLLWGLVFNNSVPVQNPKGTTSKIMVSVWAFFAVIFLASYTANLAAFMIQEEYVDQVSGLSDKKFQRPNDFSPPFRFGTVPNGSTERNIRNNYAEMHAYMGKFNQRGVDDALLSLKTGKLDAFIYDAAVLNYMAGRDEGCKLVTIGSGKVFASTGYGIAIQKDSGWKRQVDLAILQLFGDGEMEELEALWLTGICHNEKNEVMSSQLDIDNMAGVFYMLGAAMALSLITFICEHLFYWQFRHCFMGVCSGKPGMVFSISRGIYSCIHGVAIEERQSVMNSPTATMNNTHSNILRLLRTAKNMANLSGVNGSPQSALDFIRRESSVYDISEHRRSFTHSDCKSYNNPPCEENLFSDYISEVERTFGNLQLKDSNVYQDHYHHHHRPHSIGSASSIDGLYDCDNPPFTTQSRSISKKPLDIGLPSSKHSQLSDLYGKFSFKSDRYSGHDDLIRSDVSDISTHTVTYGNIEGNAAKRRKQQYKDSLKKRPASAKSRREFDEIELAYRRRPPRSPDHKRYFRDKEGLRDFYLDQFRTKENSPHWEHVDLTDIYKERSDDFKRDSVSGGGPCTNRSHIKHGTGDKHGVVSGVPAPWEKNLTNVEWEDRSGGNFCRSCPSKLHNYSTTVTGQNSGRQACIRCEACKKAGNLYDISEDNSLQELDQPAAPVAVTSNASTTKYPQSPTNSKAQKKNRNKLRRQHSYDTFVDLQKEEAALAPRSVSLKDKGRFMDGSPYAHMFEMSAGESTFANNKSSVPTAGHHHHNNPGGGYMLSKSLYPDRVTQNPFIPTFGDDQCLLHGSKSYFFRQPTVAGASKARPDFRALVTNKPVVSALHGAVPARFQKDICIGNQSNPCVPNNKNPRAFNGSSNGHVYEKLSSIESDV

SMILES | inhibition [1] [%] | inhibition [2] [%] | inhibition [3] [%] | inhibition [4] [%] | Ki [5] [µM] | Ki [6] [µM] | Ki [7] [µM] | inhibition (Cavia porcellus) [%] | Ki [8] [µM] | Ki [9] [µM]
COc1ccc2c(c1)CCN(CCC#Cc1ccccc1OCCF)CC2O (centres undefined) | 4 | 4 | 31 | 22 | – | – | – | – | – | –
COc1ccc2c(c1)CCN(CCCC#Cc1ccccc1)CC2O (centres undefined) | – | 9 | – | – | 0.46 | 0.164 | 0.878 | – | – | –
Oc1ccc2c(c1)CCN(CCCCc1ccc(OCCF)cc1)CC2O (centres undefined) | – | 0 | – | – | 0.193 | 0.705 | 0.079 | – | – | –
OC1CN(CCC#Cc2ccc(OCCF)cc2)CCc2cc(OCc3ccccc3)ccc21 (centres undefined) | 0 | 0 | 0 | 12 | – | – | – | – | – | –
COc1ccc2c(c1)CCN(CCCCc1cn(CCF)nn1)CC2O (centres undefined) | 0 | 0 | 28 | 0 | – | – | – | – | – | –
COc1ccc2c(c1)CCN(CCC#Cc1cccnc1)CC2O (centres undefined) | 1 | 0 | 5 | 9 | – | – | – | – | – | –
COc1ccc2c(c1)CCN(CCC#Cc1cccc(OCCF)c1)CC2O (centres undefined) | 3 | 0 | 9 | 23 | – | – | – | – | – | –
COc1ccc2c(c1)CCN(CCC#Cc1nccs1)CC2O (centres undefined) | 0 | 0 | 0 | 0 | – | – | – | – | – | –
COc1ccc2c(c1)CCN(CCCCc1cccnc1)CC2O (centres undefined) | 0 | 0 | – | – | – | 0.274 | 0.397 | – | – | –
COc1ccc2c(c1)CCN(CCC#Cc1cccs1)CC2O (centres undefined) | 13 | 0 | 21 | 20 | – | – | – | – | – | –
COc1ccc2c(c1)CCN(CCC#Cc1ccccc1)CC2O (centres undefined) | 18 | 15 | – | 15 | – | 0.565 | – | – | – | –
COc1ccc2c(c1)CCN(CCCCc1cccs1)CC2O (centres undefined) | 20 | 0 | – | – | – | 0.34 | 0.562 | – | – | –
COc1ccc2c(c1)CCN(CCC#Cc1ccc(OCCF)cc1)CC2O (centres undefined) | 3 | 0 | – | 12 | – | 0.701 | – | – | – | –
COc1ccc2c(c1)CCN(CCCCc1ccccc1OCCF)CC2O (centres undefined) | 19 | 0 | – | – | – | 0.715 | 0.593 | – | – | –
COc1ccc2c(c1)CCN(CCCCc1ccccc1)CC2O (centres undefined) | – | – | – | – | – | – | – | 25 | 0.211 | 0.096
